Source: PubChem BioAssay
Activity calls are given as the source filed them.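 Rule for the calls, unless noted: active = viability at or below 10% of carrier control in both of two separate runs; inconclusive = viability at or below 10% in only one of the two runs; inactive = the rest.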

How the values were obtained:
[1] = reducers of endogenous Her2 protein level, primary screen, SKBR3 breast tumor cells, AlphaScreen, ATP viability (AID 461;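 active = Her2 level under about 52% in both replicate screens, with viability over 70% of control, limit read from the data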;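 for Her2 level: lower value means less Her2 protein in the cells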;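 for viability: percent of carrier control wells set as 100% viability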); conditions: 18-24 h, measured here: SKBR3 viability, ATP luminescence, at 10 µM
[2] = target: Receptor tyrosine-protein kinase erbB-2 (Homo sapiens) (UniProt P04626); test: as above; conditions: 18-24 h, at 10 µM, stronger effect = lower value
[3] = SK-BR-3 cell growth inhibitors, pilot screen, 24 h, human (AID 572); conditions: SK-BR-3 viability, CellTiter-Glo luminescence, at 10 µM, stronger effect = lower value;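 note: compound exposure lasted between 18 and 24 h rather than exactly 24 h; 100% = carrier-treated control wells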
[4] = HUVEC growth inhibition – cell-based, human, primary screen (AID 575;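 active = viability at or below 30% in both replicate assays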;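 note: 100% = median of untreated cell wells with 0.1% DMSO on each plate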); conditions: HUVEC proliferation, CellTiter-Glo luminescence, 72 h; at 10 µM; stronger effect = lower value
Summary of the method: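 Test system: HUVEC primary cells. Quantity: 1250 endothelial cells in each well. Dosing: single-point 10 µM, DMSO 0.1% final. Incubation: 72 h treatment at 37 °C. Measured by: CTG luminescence. Control set: DMSO cell controls and MePR drug controls. Plate: collagen-coated 384-well format.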

[5] = growth inhibitors of H69AR lung tumor, primary screen, human, duplicate replicates (AID 580;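 active = viability at or under a set limit in both replicates, limit being median viability minus 3 SD, cut at about 48% in these data, passing the limit was not always enough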;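 note: 100% = mean luminescence of untreated wells and 0% = no signal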); conditions: H69AR lung tumor cells viability, ATP luminescence, 72 h; at 10 µM; stronger effect = lower value
[6] = reversal of MRP1-mediated doxorubicin resistance, pilot screen, H69AR cells, doxorubicin co-treatment (AID 601;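 active = viability loss from added drug above about 55%, and viability with drug at most 40%, in both replicates, limit read from the data, passing the limit was not always enough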); conditions: CellTiter-Glo, 72 h, at 10 µM; for differential viability (reversal): stronger effect = higher value
[7] = 384-well plate pilot, post-Golgi transport modulator project, inhibition of yeast transport mutant growth (AID 636; in the data active = inhibition above about 31%); conditions: absorbance 615 nm, about 18 h, stronger effect = higher value
[8] = growth suppression of yeast trafficking mutant, preliminary HTS, modulators of trafficking downstream of Golgi apparatus project, 1536-format plate, OD 615 nm (AID 637; in the data active = inhibition above about 30%); conditions: yeast transport mutant growth, absorbance 615 nm, 18 h; stronger effect = higher value
[9] = H69AR cells + 2 uM doxorubicin, measured here: viability with 2 uM doxorubicin, stronger effect = lower value
[10] = H69AR cells, compound alone cytotoxicity

Sequence of Receptor tyrosine-protein kinase erbB-2 (Homo sapiens) (P04626 whole entry, looked up): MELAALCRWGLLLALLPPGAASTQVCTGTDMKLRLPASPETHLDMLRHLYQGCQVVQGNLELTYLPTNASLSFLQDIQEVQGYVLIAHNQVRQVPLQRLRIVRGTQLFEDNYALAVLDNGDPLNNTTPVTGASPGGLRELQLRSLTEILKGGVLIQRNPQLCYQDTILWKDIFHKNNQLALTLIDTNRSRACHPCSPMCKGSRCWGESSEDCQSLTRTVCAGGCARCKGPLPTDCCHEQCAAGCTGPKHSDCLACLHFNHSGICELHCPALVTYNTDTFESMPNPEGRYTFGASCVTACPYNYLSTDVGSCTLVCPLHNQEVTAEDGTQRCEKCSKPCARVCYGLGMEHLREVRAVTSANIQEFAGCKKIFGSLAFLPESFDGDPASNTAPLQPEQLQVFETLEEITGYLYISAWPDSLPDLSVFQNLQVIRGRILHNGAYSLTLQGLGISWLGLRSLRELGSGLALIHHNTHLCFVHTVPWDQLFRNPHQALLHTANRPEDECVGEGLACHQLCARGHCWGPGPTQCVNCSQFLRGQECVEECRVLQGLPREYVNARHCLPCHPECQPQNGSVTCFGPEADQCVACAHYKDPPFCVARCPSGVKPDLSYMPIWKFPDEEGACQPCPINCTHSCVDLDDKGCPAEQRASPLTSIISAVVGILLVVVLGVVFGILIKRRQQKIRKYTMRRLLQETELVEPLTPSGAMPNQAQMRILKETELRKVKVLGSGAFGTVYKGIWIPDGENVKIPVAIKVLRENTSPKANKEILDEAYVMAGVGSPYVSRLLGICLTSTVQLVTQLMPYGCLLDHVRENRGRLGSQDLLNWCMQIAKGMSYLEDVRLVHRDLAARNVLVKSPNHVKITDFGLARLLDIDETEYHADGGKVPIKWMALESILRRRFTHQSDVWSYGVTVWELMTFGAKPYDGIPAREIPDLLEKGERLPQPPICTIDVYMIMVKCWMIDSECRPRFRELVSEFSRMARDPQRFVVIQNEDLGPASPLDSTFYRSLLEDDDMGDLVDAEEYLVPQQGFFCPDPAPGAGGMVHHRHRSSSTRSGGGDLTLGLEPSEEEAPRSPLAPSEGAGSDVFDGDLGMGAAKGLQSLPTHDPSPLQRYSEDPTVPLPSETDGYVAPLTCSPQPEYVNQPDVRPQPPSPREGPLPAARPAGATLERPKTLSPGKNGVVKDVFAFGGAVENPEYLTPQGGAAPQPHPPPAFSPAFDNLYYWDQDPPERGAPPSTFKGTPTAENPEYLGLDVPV

Structure (SMILES)	viability [1] [%]	Her2 level [2]	viability [3]	viability [4]	viability [5]	differential viability (reversal) ([6]; H69AR cells + 2 uM doxorubicin)	viability [6, 9] [%]	viability [6, 10] [%]	inhibition [7]	inhibition [8]
CC[N+](C)(C)c1cccc(O)c1	97.5	94.5% (inactive)	97.5% (inactive)	81.1% (inactive)	95% (inactive)	9.69% (inactive)	85.3	95		
Cc1ncc([N+](=O)[O-])n1CCO	99.5	108% (inactive)	99.5% (inactive)	103% (inactive)	105% (inactive)	8.66% (inactive)	96.7	105		
COc1ccc(C2CNC(=O)C2)cc1OC1CCCC1 (stereo unspecified)	115	121% (inactive)	115% (inactive)	114% (inactive)	109% (inactive)	18.8% (inactive)	90.6	109		
OCCOCCN1CCN(C(c2ccccc2)c2ccc(Cl)cc2)CC1 (stereo unspecified)	79	80% (inactive)	79% (inactive)	90.1% (inactive)	98.3% (inactive)	9.31% (inactive)	89	98.3		
CCC(=O)O[C@@H]1CC(=O)O[C@H](C)CC=CC=C[C@@H](O)[C@H](C)C[C@H](CC=O)[C@H](O[C@H]2O[C@H](C)[C@@H](O[C@H]3C[C@@](C)(O)[C@@H](OC(=O)CC)[C@H](C)O3)[C@H](N(C)C)[C@H]2O)[C@H]1OC	93.5	126% (inactive)	93.5% (inactive)	109% (inactive)	95.3% (inactive)	-4.97% (inactive)	100	95.3		
CC(=O)OCC(=O)[C@@]1(O)[C@H](C)C[C@H]2[C@@H]3CCC4=CC(=O)C=C[C@]4(C)[C@@]3(F)[C@@H](O)C[C@@]21C	118	116% (inactive)	118% (inactive)	101% (inactive)	93.5% (inactive)	-15.8% (inactive)	109	93.5		
COc1ccc(-n2c(COc3ccccc3)nnc2SCc2ccc(C#N)cc2)cc1	88	93% (inactive)	88% (inactive)	81% (inactive)	76.4% (inactive)	22.4% (inactive)	54.1	76.4	0% (inactive)	-7.82% (inactive)
CCC(=O)N1CCc2cc(S(=O)(=O)CCC(=O)Nc3ccc(C)c(F)c3)ccc21	100	98.5% (inactive)	100% (inactive)	91.6% (inactive)	83.3% (inactive)	2.27% (inactive)	81.1	83.3	-4% (inactive)	1.8% (inactive)
Cc1nnc(SCC2=C(C(=O)O)N3C(=O)[C@@H](NC(=O)Cn4cnnn4)[C@H]3SC2)s1	88.5	99.5% (inactive)	88.5% (inactive)	105% (inactive)	101% (inactive)	1.93% (inactive)	98.7	101		
